Results taken from ChEMBL document CHEMBL2385013, “7-Phenyl-imidazoquinolin-4(5H)-one derivatives as selective and orally available mPGES-1 inhibitors” (Bioorg Med Chem, 2013).
Values after ≈ are worked out from the molar mass of the structure shown.

What was measured:
[1] = Solubility of the compound in FaSSIF; assay type: physicochemical
[2] = Permeability of the compound at pH 5 by PAMPA; assay type: ADME; settings: read-out: permeability
Outline: (§1)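 Compound was incubated for 4 h between a donor compartment (System Solution, pH 5.0 or 7.4) and an acceptor sink buffer. The distribution was read by UV absorption, and effective permeability coefficients were calculated by a published method.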

[3] = Permeability of the compound at pH 7.4 by PAMPA; assay type: ADME; settings: read-out: permeability; outline: as §1
[4] = Oral bioavailability in rat at 10 mg/kg; assay type: ADME, organism-based; settings: in vivo
Outline: (§2)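 Fasted male rats (n = 3) were given 1 mg/kg iv in 5% glucose/0.1 M HCl = 9/1, or 10 mg/kg po as a suspension in 0.5% methyl cellulose. Jugular vein blood was drawn into heparinized syringes at iv pre-dose, 5, 15, 30 min, 1, 2, 4, 6 and 24 h, or at po 15 and 30 min, 1, 2, 4, 6 and 24 h. Plasma was analysed for parent compound. BA = (AUCpo/Dpo)/(AUCiv/Div) × 100.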

[5] = AUC in rat at 10 mg/kg, po; assay type: ADME, organism-based; parameters: dose 10 mg/kg, route oral; settings: plasma; outline: as §2
[6] = Cmax in rat at 10 mg/kg, po; assay type: ADME, organism-based; parameters: dose 10 mg/kg, route oral; settings: in vivo; outline: as §2
[7] = AUC in rat at 1 mg/kg, iv; assay type: ADME, organism-based; parameters: dose 1 mg/kg, route intravenous; settings: plasma; outline: as §2
[8] = Volume of distribution at steady state in rat at 1 mg/kg, iv; assay type: ADME, organism-based; parameters: dose 1 mg/kg, route intravenous; settings: in vivo, read-out: Vdss; outline: as §2

Row | solubility [1] [µg/mL] | Papp [2] [×10⁻⁶ cm/s] | Papp [3] [×10⁻⁶ cm/s] | bioavailability [4] [%] | AUC [5] [ng·h/mL] | Cmax [6] [ng/mL] | AUC [7] [ng·h/mL] | Vd [8] [L/kg] | Structure (SMILES)
1 | 0.9 (≈ 2.4 µM) | > 30 | 26 | – | – | – | – | – | O=c1[nH]c2cc(Br)ccc2c2[nH]c(-c3ccccc3Cl)nc12
2 | 1 (≈ 2.57 µM) | 30 | > 30 | 19 | 1400 | 472 | 728 | 1.4 | O=c1[nH]c2cc(-c3ccccc3)ccc2c2nc(-c3c(F)cccc3Cl)[nH]c12
3 | 0.5 (≈ 1.18 µM) | 29 | > 30 | – | – | – | – | – | O=c1[nH]c2cc(-c3cccc(Cl)c3)ccc2c2nc(-c3c(F)cccc3Cl)[nH]c12
4 | 1 (≈ 2.69 µM) | > 30 | > 30 | – | – | – | – | – | O=c1[nH]c2cc(-c3ccccc3)ccc2c2nc(-c3ccccc3Cl)[nH]c12
